From the RNAGym collection of RNA variant scans (doi:10.1126/science.aae0568) come the findings set out here.

First the molecules themselves.
B1: tRNA (parent)
chain: GUUCCGUUGGCGUAAUGGUAACGCGUCUCCCUCCUAAGGAGAAGACUGCGGGUUCGAGUCCCGUACGGAACG

Fewer inactive variants are shown than the library holds.

The variants in this series derive from B1. Description: yeast fitness relative to wild type (ratio to wild type); higher = fitter; tRNA-Arg(CCU), competitive growth, 37 C, YPD. A digest of the protocol: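 Variants of the tRNA-Arg(CCU) gene were chemically synthesised with a 3% per-site mutation rate across 69 sites and placed at the native genomic locus in Saccharomyces cerevisiae. Six parallel replicates of the pooled strains were competed in YPD at 37°C for 24 hours, and gene amplicons from the start and end populations were read by 100-nucleotide paired-end sequencing. Darwinian fitness relative to wild type was derived from changes in genotype frequencies. Genotypes required ≥ 100 starting reads, and estimates < 0.5 were set to 0.5.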
On to GUUCCGUUGGCGUAAUGGUAACGCGUAUCCCUCCUAAGGAGAAGACUGCGGGUACGAGUCCCGUACGGAACG, for which the yeast fitness turned out to be 0.727. As for GUUCCGUUGGCGUAAUGGUAACGCGUAUCCCUCCUAAGGAGAAGACUGCGGGUCCGAGUCCCGUACGGAACG, the yeast fitness was found to be 0.991.

For GUUCCGUUGGCGUAAUGGUAACGCGUGUCCCUCCUAGGGAGAAGACUGCGGGUUCGAGUCCCGUACGGACCG, the yeast fitness was 0.533. The figure for GUUCCGUUGGCGUAAUGGUAACGCGUGUCCCUCCUAAGGUGAAGACUGCGGGUUUGAGUCCCGUACGGAACG is at most 0.5.

Regarding GUUCCGUUGGCGUAAUGGUAACGCGUAUCCCUCCUAAGGAGAAGACUGCGGGAUCGACUCCCGUACGGACCG, the yeast fitness was 0.57.

On to GUUCCGUUGGCGUAAUGGUAACGCGUAUCCCUCCCAAGGAGAAGACUGCGGGUUCGCGUCCCGUACGGAACG, for which the yeast fitness was determined as 0.619. As to GUUCCGUUGGCGUAAUGGUAACGCGUGUCCCUCCUAAGGAGCAGACUGCGGGUUAGAGUCCCGUACGGAACG, the yeast fitness is 0.682.

Take GUUCCGUUGGCGUAAUGGUAACGCGUGUCCCUCCUAAGGAGCAGACUGCCGGUUCAAGUCCCGUAGGGAACG: the yeast fitness is at most 0.5. In the case of GUUCCGUUGGCGUAAUGGUAACGCGUGUCCCUCCUCAGGAGUAGACUGCGGGUUCGAGUCCCGUAUGGAACG it was at most 0.5; in that of GUUCCGUUGGCGUAAUGGUAACGCGUAUCCCUCCUAAGGAGAAGACUGCGGGUACGAGUCCCGUUUGGAACG, at most 0.5; in that of GUUCCGUUGGCGUAAUGGUAACGCGUAUCCCUCCUAAGGAGAAGACUGCGGGUUCGAGUCCCGAACGCAACG, at most 0.5. The figure for GUUCCGUUGGCGUAAUGGUAACGCGUGUCCCUCCUAGGGAGAAGACUGCGGGUUCGAGUCCCCCACGGAACG is at most 0.5.

As for GUUCCGUUGGCGUAAUGGUAACGCGUGUCCCUCCUGAGGAGAAGACUGCGGGUUCGAGUCACGUUCGGAACG, the yeast fitness is at most 0.5. On to GUUCCGUUGGCGUAAUGGUAACGCGUGUCCCUCCUAGGGAGAAGACUGCGGGUUCGCGUCCCGUACGCCACG, for which the yeast fitness is at most 0.5. In the case of GUUCCGUUGGCGUAAUGGUAACGCGUGUCCCUCCUGAGGAGAAGACUGCGGGUUCGAGUCCCCUAUGGAACG it was at most 0.5; in that of GUUCCGUUGGCGUAAUGGUAACGCGUAACGCUCCUAAGGAGAAGACUGCGGGUUCGAGUCCCGUACAGAACG, 0.587; in that of GUUCCGUUGGCGUAAUGGUAACGCGUAUCCCUCCUAAGGAGAAGACUGCGGGUUCAAGUCCCGUACGGAACG, 0.707. In the case of GUUCCGUUGGCGUAAUGGUAACGCGUAUCCCUCCUAAGGAGAAGACAGCGGGUUCCAGUCCCGUACGGCACG it was 0.894.

GUUCCGUUGGCGUAAUGGUAACGCGUAUCCCGCCUAAGGAGAAGACUGCGGGUUCGAGUCCCGUACGGAACG: the yeast fitness was determined as 0.595. The figure for GUUCCGUUGGCGUAAUGGUAACGCGUAUCCCUCCUAAGGAGAAGACUGCGGGUUCAAGUCCCGUUAGGAACG is at most 0.5; for GUUCCGUUGGCGUAAUGGUAACGCGUGUCCCUCCUUAGGAGAAGACUGCGGGUUCGAGUCCCGUACGGAACG it is 0.666; for GUUCCGUUGGCGUAAUGGUAACGCGUGUCCCUCCUGAGGAGAAGACUGCGGGUUCGAGUCCCGUACGGAACG it is 0.542. With GUUCCGUUGGCGUAAUGGUAACGCGUGUCCCUCCUGAGGGGAAGACUGCGGGUUCGAGUCCCGUACGGCACG, the yeast fitness is at most 0.5. As for GUUCCGUUGGCGUAAUGGUAACGCGUGUCCCUCCUGAGGGGAAGACUGCGGGUUCGAGUCCCGUACGGUACG, the yeast fitness is at most 0.5. In the case of GUUCCGUUGGCGUAAUGGUAACGCGUAUCCCUCCUAAGGAGAAGACUGCCGGUUCGAGUCCCGUACGGAACG it was 0.721; in that of GUUCCGUUGGCGUAAUGGUAACGCGUAUCCCUCCUAAGGAGAAGACUGCGGGUUCGAGACCCGUACGGAACG, 0.876.

As for GUUCCGUUGGCGUAAUGGUAACGCGUGUCCCUCCUAAGGGGAAGACUGCGAGUUCGAGUCCCGUACGGAACG, the yeast fitness was determined as 0.541.

Take GUUCCGUUGGCGUAAUGGUAACGCGUAUCCCUCCUAAGGAGAAGACUGCGGGUUCGAGCCCAGUACGGAACG: the yeast fitness was at most 0.5. In the case of GUUCCGUUGGCGUAAUGGUAACGCGUACCCCUCCUAAGGAGAAGACUGCGGGUUCGAGUCCCGUACGGAACG it was 0.775; in that of GUUCCGUUGGCGUAAUGGUAACGCGUAUCCCUCCUAAGGAGAAGACGGCGGGUUCGAGUCCCGUACGGCACG, at most 0.5. Consider GUUCCGUUGGCGUAAUGGUAACGCGUAUCCCUCCUAAGGAGAAGACCGCGGGUUCGAGUCCCGCACGGACCG, for which the yeast fitness turned out to be 0.535. Regarding GUUCCGUUGGCGUAAUGGUAACGCGUGUCCCUCCUUAGCAGAAGACUGCGGGUUCGAGUCCCGUACGCAACG, the yeast fitness turned out to be 0.533.

On to GUUCCGUUGGCGUAAUGGUAACGCGUAUCCCUCCUAAGGAGAAGACUGCGGGUUCGAGUCCCGAACGGCACG, for which the yeast fitness stood at 0.703. GUUCCGUUGGCGUAAUGGUAACGCGUAUCCCUCCCAAGGAGUAGACUGCGGGUUCGAGUCCCGUACGGGACG: the yeast fitness is at most 0.5. The figure for GUUCCGUUGGCGUAAUGGUAACGCGUGUCCCUCCUACGGAGAAGACUGCGGCUUCGAGUCCCGUACGGAACG is at most 0.5; for GUUCCGUUGGCGUAAUGGUAACGCGUGUCCCUCCUUAGGAGAAGUCUGCGGGUUCGAGUCCCGUACGGCACG it is 0.577. Regarding GUUCCGUUGGCGUAAUGGUAACGCGUGUCCCUCCUAUGGAGAAGACUGGGGGUUCGAGUCCCGCACGGCACG, the yeast fitness was at most 0.5. As to GUUCCGUUGGCGUAAUGGUAACGCGUGUCCCUCCUAAGGUGAAGACUGCGGGUUCGAGUCCCGUACGGACCG, the yeast fitness is at most 0.5.
